Results taken from ChEMBL document CHEMBL3044723, “Phytotoxins from the leaves of Ruta graveolens” (2004).
Activity calls are given as the source filed them. The calls are words filed in the database; no cut-off is given here.

Columns and labels:
Lactuca sativa [1] = assay: Phytotoxicity against Lactuca sativa cv. Burpee's Iceberg (lettuce) assessed as reduction in chlorophyll content compound treated at 100 uM in darkness after 7 days followed by exposure to white light by spectrophotometry; type: functional, organism-based
Procedure, shortened: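 Seedlings were treated in wells with 1% acetone final and kept in foil-wrapped darkness at 26 °C for 7 days. They then received 5 min of white light (80 µmol s⁻¹ m⁻² PAR) and were returned to darkness for 1 h. Ten cotyledon pairs were weighed and extracted in DMSO in the dark. Chlorophyll was read at 645/663 nm and compared with the solvent control.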

Lactuca sativa [2] = assay: Phytotoxicity against Lactuca sativa cv. Burpee's Iceberg (lettuce) assessed as reduction in chlorophyll content at 100 uM after 7 days by spectrophotometry; type: functional, organism-based
Procedure, shortened: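 Seeds grown in 24-well plates in water with 3% acetone, at 26 °C under continuous light (173 µmol s⁻¹ m⁻²) for 7 days. Cotyledons from three plants per well were weighed and extracted in 2 mL DMSO at 60 °C for 2 h, then diluted with 1 mL more DMSO. A645 and A663 were read and converted to total chlorophyll (20.2A645 + 8.02A663). Values were normalized to cotyledon weight.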

Lactuca sativa [3] = assay: Phytotoxicity against Lactuca sativa cv. Burpee's Iceberg (lettuce) assessed as unbranched root tips at 10 uM after 7 days by spectrophotometry relative to control; type: functional, organism-based
Allium cepa [4] = assay: Phytotoxicity against Allium cepa (onion) assessed as accumulation of cells at metaphase in root tips at 33 uM measured on day 7 of compound treatment by microscopy; type: functional, organism-based
Procedure, shortened: (§1)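 Ten surface-sterilized onion seeds were placed on filter paper in 6-cm dishes with 1 mL of water containing compound (final 0.05% acetone). Controls received water or acetone/water. Dishes were kept at 25 °C under a 16 h photoperiod at 173 µmol s⁻¹ m⁻². On day 7, root tips were fixed (HOAc/EtOH 1:3), hydrolyzed in 5 N HCl for 1 h, and Feulgen-stained with Schiff's reagent for 45 min. At least 1000 cells per slide were scored at 40×.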

Allium cepa [5] = assay: Phytotoxicity against Allium cepa (onion) assessed as accumulation of cells at prophase in root tips at 33 uM measured on day 7 of compound treatment by microscopy; type: functional, organism-based; procedure, shortened: as §1
Allium cepa [6] = assay: Phytotoxicity against Allium cepa (onion) assessed as inhibition of mitosis in root tips at 100 uM measured on day 7 of compound treatment by microscopy; type: functional, organism-based; procedure, shortened: as §1
Agrostis stolonifera = assay: Phytotoxicity against Agrostis stolonifera assessed as mortality at 333 uM after 12 days; type: functional, organism-based
Procedure, shortened: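 Seeds (10 mg) per well of 24-well plates in 250 µL water containing 3% acetone as final concentration; solvent-only controls. Plates were sealed and incubated at 26 °C under continuous light at 173 µmol s⁻¹ m⁻². Concentrations tested were 10, 33, 100 and 333 µM. Phytotoxicity was scored visually against untreated controls.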

Lactuca sativa [7] = assay: Phytotoxicity against Lactuca sativa cv. Burpee's Iceberg (lettuce) assessed as blunt root tips at 10 uM after 7 days by spectrophotometry relative to control; type: functional, organism-based
Lactuca sativa [8] = assay: Phytotoxicity against Lactuca sativa cv. Burpee's Iceberg (lettuce) assessed as reduction in radical length at 10 uM after 7 days by spectrophotometry relative to control; type: functional; parameters: scale not given: the % may be the effect or the level left
Procedure, shortened: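 Lettuce seeds were set in multiwell plates with test material supplied from acetone in DDI water (3% acetone final). Controls received acetone and water only. Plates were sealed and kept at 26 °C under continuous light at 173 µmol s⁻¹ m⁻² for 7 days. Root lengths, together with plant weight and chlorophyll content, were compared against untreated controls.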

Lemna aequinoctialis [9] = assay: Phytotoxicity against Lemna paucicostata assessed as tissue degradation at 250 uM after 4 to 5 days; type: functional, organism-based
Lemna aequinoctialis [10] = assay: Phytotoxicity against Lemna paucicostata assessed as growth inhibition at 100 uM after 4 to 5 days; type: functional, organism-based
Procedure, shortened: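 Hoagland medium at pH 5.5 was filter-sterilized in 6-well plates, with compound added in acetone or EtOH (1% final). Two three-frond colonies from 4- to 5-day-old stock cultures were placed per well. Total frond area was recorded by image analysis from day 0 to day 7.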

Compound	Activity (Lactuca sativa [1])	Activity (Lactuca sativa [2])	Activity (Lactuca sativa [3])	Activity (Allium cepa [4])	Activity (Allium cepa [5])	inhibition (Allium cepa [6])	Activity (Agrostis stolonifera)	Activity (Lactuca sativa [7])	Activity (Lactuca sativa [8])	Activity (Lemna aequinoctialis [9])	growth inhibition (GI) (Lemna aequinoctialis [10])
COc1c2occc2cc2ccc(=O)oc12 [METHOXSALEN]	inactive	Active	Active	Active	Active	Active	Active	Active	39%	–	–
COc1c2ccoc2cc2oc(=O)ccc12	–	–	inactive	–	–	Active	Active	inactive	inactive	–	–
Cn1c(-c2ccc3c(c2)OCO3)cc(=O)c2ccccc21	inactive	Active	–	–	–	Active	Active	–	–	Active	Active
